SMILES strings stand for the structures.

Experiment [1] deals with T1, Prostaglandin G/H synthase 1 (Ovis aries, UniProt P05979).
T1 sequence (P05979 whole entry): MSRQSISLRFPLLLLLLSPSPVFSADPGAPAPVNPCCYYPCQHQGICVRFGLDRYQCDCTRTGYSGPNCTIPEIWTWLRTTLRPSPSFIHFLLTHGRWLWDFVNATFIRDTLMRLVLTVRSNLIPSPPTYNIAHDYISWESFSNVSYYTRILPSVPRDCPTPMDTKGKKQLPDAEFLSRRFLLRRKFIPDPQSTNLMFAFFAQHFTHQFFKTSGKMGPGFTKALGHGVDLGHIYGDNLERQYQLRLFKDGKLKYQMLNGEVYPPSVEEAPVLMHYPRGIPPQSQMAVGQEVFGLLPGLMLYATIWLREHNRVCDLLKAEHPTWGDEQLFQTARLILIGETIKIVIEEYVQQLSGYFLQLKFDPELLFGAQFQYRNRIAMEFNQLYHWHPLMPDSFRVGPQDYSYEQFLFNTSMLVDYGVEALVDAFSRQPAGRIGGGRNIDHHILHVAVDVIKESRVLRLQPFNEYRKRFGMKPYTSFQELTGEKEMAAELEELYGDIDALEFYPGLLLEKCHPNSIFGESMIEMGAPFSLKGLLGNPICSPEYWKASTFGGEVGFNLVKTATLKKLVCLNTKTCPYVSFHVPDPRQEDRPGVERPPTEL
Briefly: Inhibition of ovine COX1 pre-incubated for 10 mins before arachidonic acid substrate addition by enzyme immunoassay. In outline: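 Ovine COX-1 pre-incubated with inhibitor for 10 min at 37 °C, then 5 μM arachidonic acid for 2 min at 37 °C. Stopped with HCl; PGH2 reduced to PGF2α with SnCl2 and measured by competitive EIA (PG antibody, PG-acetylcholinesterase conjugate), absorbance at 412 nm.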

Experiment [2] concerns the target T2, Fatty-acid amide hydrolase 1 (Rattus norvegicus, UniProt P97612).
T2 sequence (P97612 whole entry): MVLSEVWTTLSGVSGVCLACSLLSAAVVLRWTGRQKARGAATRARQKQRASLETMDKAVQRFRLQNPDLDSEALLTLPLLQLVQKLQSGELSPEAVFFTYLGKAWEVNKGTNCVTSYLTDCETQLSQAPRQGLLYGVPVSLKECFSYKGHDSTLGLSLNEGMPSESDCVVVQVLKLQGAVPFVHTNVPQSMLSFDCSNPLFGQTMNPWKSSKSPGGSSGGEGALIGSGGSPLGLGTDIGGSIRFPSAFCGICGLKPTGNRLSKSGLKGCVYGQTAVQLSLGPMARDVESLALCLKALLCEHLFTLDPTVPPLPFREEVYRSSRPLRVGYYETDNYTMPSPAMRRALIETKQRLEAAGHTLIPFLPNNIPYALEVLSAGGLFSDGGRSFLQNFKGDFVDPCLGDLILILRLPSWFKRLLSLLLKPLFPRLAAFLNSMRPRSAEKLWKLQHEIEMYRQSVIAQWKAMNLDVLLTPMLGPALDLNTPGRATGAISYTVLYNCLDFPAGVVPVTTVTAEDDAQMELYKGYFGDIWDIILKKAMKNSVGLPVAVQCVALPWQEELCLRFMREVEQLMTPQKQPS
Briefly: Inhibition of FAAH in rat brain homogenates pre-incubated for 10 mins before addition of [3H]anandamide and [3H]AEA substrates for 30 mins by liquid scintillation counting. The experiment is classed as tissue-based. In outline: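 Rat whole-brain homogenate (50 ug protein/sample) in 50 mM TRIS pH 7.4, 0.05 % fatty acid free BSA; inhibitor pre-incubated 10 min, then 1 uM unlabelled AEA plus 0.6 nM [3H]-AEA added for 30 min at 37°C. Stopped with cold 1:1 CHCl3/MeOH; aqueous phase counted.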

Experiment [3] concerns the target T3, Prostaglandin G/H synthase 2 (Homo sapiens, UniProt P35354).
T3 sequence (P35354 whole entry): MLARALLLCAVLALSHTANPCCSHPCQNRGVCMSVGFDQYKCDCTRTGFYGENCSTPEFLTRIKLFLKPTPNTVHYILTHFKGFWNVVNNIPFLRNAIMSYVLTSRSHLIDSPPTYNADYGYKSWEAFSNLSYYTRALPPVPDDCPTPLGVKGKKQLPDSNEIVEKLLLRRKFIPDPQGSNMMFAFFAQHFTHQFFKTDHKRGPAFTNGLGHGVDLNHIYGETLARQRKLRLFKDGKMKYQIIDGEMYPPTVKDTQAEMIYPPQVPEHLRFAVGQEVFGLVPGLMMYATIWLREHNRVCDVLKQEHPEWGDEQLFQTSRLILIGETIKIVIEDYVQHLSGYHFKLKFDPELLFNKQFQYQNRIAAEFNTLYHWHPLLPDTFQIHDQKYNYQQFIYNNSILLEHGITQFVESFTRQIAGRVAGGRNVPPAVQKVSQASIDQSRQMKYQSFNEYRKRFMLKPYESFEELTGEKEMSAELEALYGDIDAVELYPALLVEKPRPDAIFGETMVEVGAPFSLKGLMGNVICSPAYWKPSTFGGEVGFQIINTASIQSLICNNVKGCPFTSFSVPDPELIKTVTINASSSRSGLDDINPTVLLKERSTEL
Briefly: Inhibition of human COX2 pre-incubated for 10 mins before substrate addition by enzyme immunoassay.

In general, IC50 refers to the midpoint of a concentration-inhibition curve. `C[C@H](C(=O)O)c1ccc2c(c1)[nH]c1ccc(Cl)cc12` yielded a half-inhibitory concentration (IC50) in experiment [1] of 5.6 µM.
For the compound `C[C@@H](C(=O)O)c1ccc2c(c1)[nH]c1ccc(Cl)cc12`, the IC50 in experiment [1] is over 100 µM.
Take `C[C@H](C(=O)O)c1ccc2c3cc(Cl)ccc3n(C(=O)c3ccc(Cl)cc3)c2c1`: the IC50 in experiment [1] is 45 µM; in experiment [2] (read-out: IC50), over 100 µM; in experiment [3], 46.5 µM.
In the case of `C[C@@H](C(=O)O)c1ccc2c3cc(Cl)ccc3n(C(=O)c3ccc(Cl)cc3)c2c1`, the IC50 is over 100 µM in experiment [1], 14.9 µM in experiment [2] (read-out: IC50) and over 100 µM in experiment [3].
Take `C[C@H](C(=O)O)c1ccc2c3cc(Cl)ccc3n(C(=O)c3cocn3)c2c1`: the figures for the IC50 in experiment [1], in experiment [2] (read-out: IC50) and in experiment [3] were 4.1 µM, over 100 µM and 2.5 µM, respectively.
As to `C[C@@H](C(=O)O)c1ccc2c3cc(Cl)ccc3n(C(=O)c3cocn3)c2c1`, the half-maximal inhibitory concentration (IC50) is over 100 µM in experiment [1], 53.2 µM in experiment [2] (read-out: IC50) and over 100 µM in experiment [3].
Regarding `COc1cccc(Cn2c3ccc(Cl)cc3c3ccc(C(C)C(=O)O)cc32)c1` (racemic), the IC50 in experiment [1] was over 100 µM; in experiment [2] (read-out: IC50), 32.5 µM; in experiment [3], over 100 µM.
In the case of `CC(C(=O)O)c1ccc2c3cc(Cl)ccc3n(C(=O)c3ccc(F)cc3)c2c1` (racemic), the IC50 was over 100 µM in experiment [1], 30.9 µM in experiment [2] (read-out: IC50) and over 100 µM in experiment [3].
For the compound `COc1ccc(C(=O)n2c3ccc(Cl)cc3c3ccc(C(C)C(=O)O)cc32)cc1` (racemic), the IC50 is over 100 µM in experiment [1], 10.6 µM in experiment [2] (read-out: IC50) and over 100 µM in experiment [3].
Regarding `CC(C(=O)O)c1ccc2c3cc(Cl)ccc3n(C(=O)c3cccc(Cl)c3)c2c1` (racemic), the 50% inhibitory concentration (IC50) was over 100 µM in experiment [1], 20.1 µM in experiment [2] (read-out: IC50) and over 100 µM in experiment [3].
For `CC(C(=O)O)c1ccc2c3cc(Cl)ccc3n(C(=O)c3ccccc3Cl)c2c1` (racemic), the results for the IC50 in experiment [1], in experiment [2] (read-out: IC50) and in experiment [3] were over 100 µM, 59.6 µM and over 100 µM, respectively.
On to `CC(C(=O)O)c1ccc2c3cc(Cl)ccc3n(C(=O)c3ccc(Cl)c(Cl)c3)c2c1` (racemic), for which the half-inhibitory concentration (IC50) in experiment [1], in experiment [2] (read-out: IC50) and in experiment [3] was over 100 µM in each case.
Consider `CC(C(=O)O)c1ccc2c3cc(Cl)ccc3n(C(=O)c3cocn3)c2c1` (racemic), for which the 50% inhibitory concentration (IC50) was found to be 30 µM in experiment [1], 84.8 µM in experiment [2] (read-out: IC50) and 27.8 µM in experiment [3].
Take `CC(C(=O)O)c1ccc2c3cc(Cl)ccc3n(C(=O)c3cnc[nH]3)c2c1` (racemic): the half-inhibitory concentration (IC50) in experiment [1] was 12.8 µM; in experiment [2] (read-out: IC50) it was 5.6 µM; in experiment [3], over 100 µM.
For `CC(C(=O)O)c1ccc2c3cc(Cl)ccc3n(C(=O)c3cscn3)c2c1` (racemic), the IC50 in experiment [1], in experiment [2] (read-out: IC50) and in experiment [3] was over 100 µM throughout.
For `CC(C(=O)O)c1ccc2c3cc(Cl)ccc3n(C)c2c1` (racemic), the IC50 was over 100 µM in experiment [1], 15.5 µM in experiment [2] (read-out: IC50) and over 100 µM in experiment [3].
Regarding `CC(C(=O)O)c1ccc2c3cc(Cl)ccc3n(Cc3ccccc3)c2c1` (racemic), the IC50 is over 100 µM in experiment [1], 23.3 µM in experiment [2] (read-out: IC50) and over 100 µM in experiment [3].
Consider `CC(C(=O)O)c1ccc2c3cc(Cl)ccc3n(Cc3ccc(C#N)cc3)c2c1` (racemic), for which the IC50 in experiment [1] was over 100 µM; in experiment [2] (read-out: IC50), 33.4 µM; in experiment [3], over 100 µM.
For `CC(C(=O)O)c1ccc2c3cc(Cl)ccc3n(Cc3ccc(Cl)cc3)c2c1` (racemic), the values for the IC50 in experiment [1], in experiment [2] (read-out: IC50) and in experiment [3] were over 100 µM, 10.2 µM and over 100 µM, respectively.
For `COc1ccc(Cn2c3ccc(Cl)cc3c3ccc(C(C)C(=O)O)cc32)cc1` (racemic), the half-inhibitory concentration (IC50) in experiment [1] is over 100 µM; in experiment [2] (read-out: IC50), 8.4 µM; in experiment [3] it was over 100 µM.
For `CCCCCCS(=O)(=O)n1c2ccc(Cl)cc2c2ccc(C(C)C(=O)O)cc21` (racemic), the IC50 in experiment [1] was over 100 µM; in experiment [2] (read-out: IC50) it was 50.3 µM; in experiment [3], over 100 µM.
In the case of `CCCCCCNC(=O)n1c2ccc(Cl)cc2c2ccc(C(C)C(=O)O)cc21` (racemic), the IC50 is over 100 µM in experiment [1], 3.2 µM in experiment [2] (read-out: IC50) and over 100 µM in experiment [3].
In the case of `CNC(=O)n1c2ccc(Cl)cc2c2ccc(C(C)C(=O)O)cc21` (racemic), the IC50 in experiment [1], in experiment [2] (read-out: IC50) and in experiment [3] was over 100 µM each time.
Turning to `CCCCNC(=O)n1c2ccc(Cl)cc2c2ccc(C(C)C(=O)O)cc21` (racemic), the IC50 in experiment [1], in experiment [2] (read-out: IC50) and in experiment [3] was over 100 µM each time.
Turning to `CCCCCCCCNC(=O)n1c2ccc(Cl)cc2c2ccc(C(C)C(=O)O)cc21` (racemic), the half-inhibitory concentration (IC50) in experiment [1] was 15.4 µM; in experiment [2] (read-out: IC50), 26.8 µM; in experiment [3] it was over 100 µM.
As for `CC(C(=O)O)c1ccc2c3cc(Cl)ccc3n(C(=O)Nc3ccc(Cl)cc3)c2c1` (racemic), the figures for the IC50 in experiment [1], in experiment [2] (read-out: IC50) and in experiment [3] were 41.3 µM, 102 µM and over 100 µM, respectively.
The like results for `CCCCCCN(C)C(=O)n1c2ccc(Cl)cc2c2ccc(C(C)C(=O)O)cc21` (racemic) were, in that order, over 100 µM, over 100 µM and over 100 µM.
Take `CC(C(=O)O)c1ccc2c3cc(Cl)ccc3n(C(=O)NC3CCCCC3)c2c1` (racemic): the 50% inhibitory concentration (IC50) in experiment [1], in experiment [2] (read-out: IC50) and in experiment [3] was over 100 µM each time.
As to `CCCCCCOC(=O)n1c2ccc(Cl)cc2c2ccc(C(C)C(=O)O)cc21` (racemic), the IC50 is 17.2 µM in experiment [1], 31.6 µM in experiment [2] (read-out: IC50) and over 100 µM in experiment [3].
The like results for `CC(=O)n1c2ccc(Cl)cc2c2ccc(C(C)C(=O)O)cc21` (racemic) were, in that order, over 100 µM, over 100 µM and over 100 µM.
Taken in the same sequence, the figures for `CC(C(=O)O)c1ccc2c3cc(Cl)ccc3n(C(=O)c3ccccc3)c2c1` (racemic) were over 100 µM, 25.4 µM and over 100 µM.
For `CC(C(=O)O)c1ccc2c3cc(Cl)ccc3n(C(=O)c3ccc(Cl)cc3)c2c1` (racemic), the IC50 turned out to be 74.3 µM in experiment [1], 22 µM in experiment [2] (read-out: IC50) and 72.3 µM in experiment [3].
Take `CC(C(=O)NCCO)c1ccc2c(c1)[nH]c1ccc(Cl)cc12` (racemic): the IC50 in experiment [1], in experiment [2] (read-out: IC50) and in experiment [3] was over 100 µM each time.
For `CC(C(=O)O)c1ccc2c3cc(Cl)ccc3n(S(=O)(=O)c3ccc(Cl)cc3)c2c1` (racemic), the IC50 in experiment [1] was over 100 µM; in experiment [2] (read-out: IC50), 4.8 µM; in experiment [3], over 100 µM.
Consider `CC(C(=O)O)c1ccc2c(c1)[nH]c1ccc(Cl)cc12` (racemic) [CARPROFEN], for which, in experiment [1], the IC50 came out at 22.3 µM.
For the compound `CC(C)Cc1ccc(C(C)C(=O)O)cc1` (stereo not given) [IBUPROFEN], the IC50 entry in experiment [2] is reported as “Not Active”.
